Consider seven compounds from ChEMBL document CHEMBL1128434, “Gonadotropin-releasing hormone antagonists: novel members of the azaline B family” (1995).

The species named for assay [1] is Rattus norvegicus. The assay can be described thus: Effect in the anti ovulatory assay (AOA) in rats expressed as no. of rats ovulating/No of rats treated at 1.0 mg; 1/8. It is filed as functional.
Assay [2] deals with T1, Gonadotropin-releasing hormone receptor (Rattus norvegicus) (UniProt P30969).
T1 sequence (whole entry): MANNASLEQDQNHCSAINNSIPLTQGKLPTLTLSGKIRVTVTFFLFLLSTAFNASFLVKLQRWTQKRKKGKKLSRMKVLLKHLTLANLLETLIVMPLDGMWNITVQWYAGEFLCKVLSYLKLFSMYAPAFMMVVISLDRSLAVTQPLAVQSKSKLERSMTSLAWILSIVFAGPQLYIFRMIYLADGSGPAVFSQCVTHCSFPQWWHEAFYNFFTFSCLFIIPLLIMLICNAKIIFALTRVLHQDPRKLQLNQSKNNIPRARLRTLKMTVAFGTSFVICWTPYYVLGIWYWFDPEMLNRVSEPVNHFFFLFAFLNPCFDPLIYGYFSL
The assay can be described thus: Duration of action measured using castrated male rat assay to inhibit luteinizing hormone release.; fully active at 72 hr. It is filed as functional.

The species entered for assay [3] is Rattus norvegicus. As to the kind of experiment: Effect in the anti ovulatory assay (AOA) in rats expressed as no. of rats ovulating/No of rats treated at 0.5 mg; 10/14. It is filed as functional.
The target of assay [4] is T1, Gonadotropin-releasing hormone receptor (Rattus norvegicus). The assay can be described thus: In vitro potency to inhibit GnRH-mediated LH secretion by cultured pituitary cells relative to [Ac-delta-Pro1,DFpa2,DTrp36]GnRH. It is filed as functional, cell-based. The note with it: Pituitary gland cell. In short, it runs like this:
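Dispersed rat pituitary cells in culture; antagonist inhibition of GnRH-stimulated LH secretion. Potency expressed relative to standard antagonist [Ac-Δ3Pro1,D4FPhe2,DTrp3,6]GnRH taken as 1.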

The species entered for assay [5] is Rattus norvegicus. As to the kind of experiment: Effect in the anti ovulatory assay (AOA) in rats expressed as no. of rats ovulating/No of rats treated at 1.0 mg; 5/5. Format: functional.
The species named for assay [6] is Rattus norvegicus. As to the kind of experiment: Effect in the anti ovulatory assay (AOA) in rats expressed as no. of rats ovulating/No of rats treated at 2.5 mg; 4/8. Format: functional.
The species named for assay [7] is Rattus norvegicus. The assay can be described thus: Effect in the anti ovulatory assay (AOA) in rats expressed as no. of rats ovulating/No of rats treated at 2.5 mg; 0/9. It is filed as functional.
The species entered for assay [8] is Rattus norvegicus. The assay can be described thus: Effect in the anti ovulatory assay (AOA) in rats expressed as no. of rats ovulating/No of rats treated at 1.0 mg; 6/6. Format: functional.
The species named for assay [9] is Rattus norvegicus. As to the kind of experiment: Duration of action measured using castrated male rat assay to inhibit luteinizing hormone release.; fully active at 48 hr but not at 72 hr. It is filed as functional.
The species entered for assay [10] is Rattus norvegicus. The assay can be described thus: Effect in the anti ovulatory assay (AOA) in rats expressed as no. of rats ovulating/No of rats treated at 1.0 mg; 7/8. Format: functional.
The species entered for assay [11] is Rattus norvegicus. As to the kind of experiment: Effect in the anti ovulatory assay (AOA) in rats expressed as no. of rats ovulating/No of rats treated at 2.5 mg; 0/6. It is filed as functional.
The species named for assay [12] is Rattus norvegicus. The assay can be described thus: Effect in the anti ovulatory assay (AOA) in rats expressed as no. of rats ovulating/No of rats treated at 2.5 mg; 0/6.
For assay [13], the species on record is Rattus norvegicus. As to the kind of experiment: Effect in the anti ovulatory assay (AOA) in rats expressed as no. of rats ovulating/No of rats treated at 1.0 mg; 3/11. Format: functional.
The species entered for assay [14] is Rattus norvegicus. As to the kind of experiment: Effect in the anti ovulatory assay (AOA) in rats expressed as no. of rats ovulating/No of rats treated at 0.5 mg; 4/4. It is filed as functional.
The species entered for assay [15] is Rattus norvegicus. As to the kind of experiment: Effect in the anti ovulatory assay (AOA) in rats expressed as no. of rats ovulating/No of rats treated at 2.5 mg; 4/4. Format: functional.
For assay [16], the species on record is Rattus norvegicus. The assay can be described thus: Effect in the anti ovulatory assay (AOA) in rats expressed as no. of rats ovulating/No of rats treated at 5.0 mg; 0/6. It is filed as functional.
Assay [17] is filed under the species Rattus norvegicus. As to the kind of experiment: Effect in the anti ovulatory assay (AOA) in rats expressed as no. of rats ovulating/No of rats treated at 0.5 mg; 6/6. It is filed as functional.
For assay [18], the species on record is Rattus norvegicus. As to the kind of experiment: Effect in the anti ovulatory assay (AOA) in rats expressed as no. of rats ovulating/No of rats treated at 1.0 mg; 2/10. It is filed as functional.

Regarding `CC(=O)N[C@H](Cc1ccc2ccccc2c1)C(=O)N[C@H](Cc1ccc(Cl)cc1)C(=O)N[C@H](Cc1cccnc1)C(=O)N[C@@H](CO)C(=O)N[C@@H](Cc1ccc(NC(=O)CCCNc2n[nH]c(N)n2)cc1)C(=O)N[C@H](Cc1ccc(NC(=O)CCCNc2n[nH]c(N)n2)cc1)C(=O)N[C@@H](CC(C)C)C(=O)N[C@@H](CCCCNC(C)C)C(=O)N1CCC[C@H]1C(=O)N[C@H](C)N`, the “No. of rats ovulated” value in the assay listed under Rattus norvegicus [1] is given as 1; in the assay listed under Rattus norvegicus [3], 10. For the same compound, the Duration of action in [2] is 72 h. For the same compound, the Relative potency in assay [4] came out at 0.21.
Turning to `CC(=O)N[C@H](Cc1ccc2ccccc2c1)C(=O)N[C@H](Cc1ccc(Cl)cc1)C(=O)N[C@H](Cc1cccnc1)C(=O)N[C@@H](CO)C(=O)N[C@@H](Cc1ccc(NC(=O)CCl)cc1)C(=O)N[C@H](Cc1ccc(NC(=O)CCl)cc1)C(=O)N[C@@H](CC(C)C)C(=O)N[C@@H](CCCCNC(C)C)C(=O)N1CCC[C@H]1C(=O)N[C@H](C)N`, the “No. of rats ovulated” value in the assay listed under Rattus norvegicus [5] was found to be 5; in the assay listed under Rattus norvegicus [6] it was 4.
`CC(=O)N[C@H](Cc1ccc2ccccc2c1)C(=O)N[C@H](Cc1ccc(Cl)cc1)C(=O)N[C@H](Cc1cccnc1)C(=O)N[C@@H](CO)C(=O)N[C@@H](Cc1ccc(Nc2n[nH]c(N)n2)cc1)C(=O)N[C@H](Cc1ccc(Nc2n[nH]c(N)n2)cc1)C(=O)N[C@@H](Cc1ccccc1)C(=O)N[C@@H](CCCCNC(C)C)C(=O)N1CCC[C@H]1C(=O)N[C@H](C)N`: the “No. of rats ovulated” value in the assay filed under Rattus norvegicus [7] came out at 0; in the assay filed under Rattus norvegicus [8] it was 6. In addition, the Duration of action entry in the assay listed under Rattus norvegicus [9] is reported as “Intermediate”.
With `CC(=O)N[C@H](Cc1ccc2ccccc2c1)C(=O)N[C@H](Cc1ccc(Cl)cc1)C(=O)N[C@H](Cc1cccnc1)C(=O)N[C@@H](CO)C(=O)N[C@@H](Cc1ccc(N)cc1)C(=O)N[C@H](Cc1ccc(N)cc1)C(=O)N[C@@H](CC(C)C)C(=O)N[C@@H](CCCCNC(C)C)C(=O)N1CCC[C@H]1C(=O)N[C@H](C)N`, the “No. of rats ovulated” value in the assay filed under Rattus norvegicus [10] worked out at 7; in the assay filed under Rattus norvegicus [11], 0; in the assay listed under Rattus norvegicus [12], 0. The Duration of action in [2] stood at 72 h. The same compound came in with a Relative potency in assay [4] of 0.74.
For `CC(=O)N[C@H](Cc1cnc2ccccc2c1)C(=O)N[C@H](Cc1ccc(Cl)cc1)C(=O)N[C@H](Cc1cccnc1)C(=O)N[C@@H](CO)C(=O)N[C@@H](Cc1ccc(Nc2n[nH]c(N)n2)cc1)C(=O)N[C@H](Cc1ccc(Nc2n[nH]c(N)n2)cc1)C(=O)N[C@@H](CC(C)C)C(=O)N[C@@H](CCCCNC(C)C)C(=O)N1CCC[C@H]1C(=O)N[C@H](C)N`, the “No. of rats ovulated” value in the assay filed under Rattus norvegicus [13] worked out at 3; in the assay listed under Rattus norvegicus [14] it was 4.
As to `CC(=O)N[C@H](Cc1ccc2ccccc2c1)C(=O)N[C@H](Cc1ccc(Cl)cc1)C(=O)N[C@H](Cc1cccnc1)C(=O)N[C@@H](CO)C(=O)N(C)[C@@H](Cc1ccc(Nc2n[nH]c(N)n2)cc1)C(=O)N[C@H](Cc1ccc(Nc2n[nH]c(N)n2)cc1)C(=O)N[C@@H](CC(C)C)C(=O)N[C@@H](Cc1ccc(CNC(C)C)cc1)C(=O)N1CCC[C@H]1C(=O)N[C@H](C)N`, the “No. of rats ovulated” value in the assay listed under Rattus norvegicus [15] is 4; in the assay filed under Rattus norvegicus [16] it was 0.
For the compound `CC(=O)N[C@H](Cc1ccc2ccccc2c1)C(=O)N[C@H](Cc1ccc(Cl)cc1)C(=O)N[C@H](Cc1cccnc1)C(=O)N[C@@H](CO)C(=O)N[C@@H](Cc1ccc(NC(=O)CCCCCNc2n[nH]c(N)n2)cc1)C(=O)N[C@H](Cc1ccc(NC(=O)CCCCCNc2n[nH]c(N)n2)cc1)C(=O)N[C@@H](CC(C)C)C(=O)N[C@@H](CCCCNC(C)C)C(=O)N1CCC[C@H]1C(=O)N[C@H](C)N`, the “No. of rats ovulated” value came out at 6 in the assay filed under Rattus norvegicus [17] and 2 in the assay filed under Rattus norvegicus [18]. In the assay listed under Rattus norvegicus [9], this compound yielded a Duration of action of 48 h. Besides, the Relative potency in assay [4] is 0.48.
